Results on 29 molecules are retold here after ChEMBL document CHEMBL1944541, “Novel inhibitors of nitric oxide synthase with antioxidant properties” (Eur J Med Chem, 2012).

SMILES strings stand for the structures.

In assay [1] the test system is Plasma. The assay is described as follows: Antioxidant activity in human plasma assessed as inhibition of Fe2+-induced lipid hydroperoxidation at 25 uM after 2 hrs by FOX assay relative to control. Type of assay: functional, cell-free.
For assay [2], the system named is Radical scavenging activity. The assay is described as follows: Antioxidant activity assessed as DPPH free radical scavenging activity at 100 uM after 10 mins relative to control. The class given is functional. An outline of the steps:
(§1)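 Compounds in ethanol with DPPH radical, tested at 50, 100 and 500, held 10 min at room temperature. Absorbance read at 517 nm and reported as percent decrease against control. IC50 was calculated for selected compounds. Trolox served as reference. Standard deviation was ≤10% (n ≥ 3).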
In general terms: DPPH is a stable violet radical that fades when it is reduced.

Assay [3] can be described thus: Antioxidant activity assessed as NADH oxidation-induced superoxide radical scavenging activity at 100 uM after 20 mins relative to control. Type of assay: functional. The method, boiled down: (§2)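 Superoxide generated without a Fenton-type reaction from NADH, EDTA/MnCl2 and β-mercaptoethanol in triethanolamine-diethanolamine buffer, pH 7.4 (1 mL). Compounds tested at 25, 50 and 100. […] IC50 was calculated. SOD (40 mU/ml) served as reference. SD ≤10% (n ≥ 3).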

Assay [4] can be described thus: Antioxidant activity assessed as NADH oxidation-induced superoxide radical scavenging activity at 50 uM after 20 mins relative to control. Type of assay: functional. An outline of the steps: as §2
Assay [5] can be described thus: Antioxidant activity assessed as NADH oxidation-induced superoxide radical scavenging activity after 20 mins. The class given is functional. The method, boiled down:
as §2

The test system of assay [6] is Plasma. The assay is described as follows: Antioxidant activity in human plasma assessed as inhibition of Fe2+-induced lipid hydroperoxidation at 100 uM after 2 hrs by FOX assay relative to control. The class given is functional, cell-free. An outline of the steps:
(§3)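 Plasma from a healthy donor: heparinized venous blood taken after an overnight fast, spun at 800 g for 20 min. Plasma was diluted 1:1 with oxygenated PBS and incubated 2 h at 37 °C with or without compound (10, 50, 100). Lipid hydroperoxides were measured by FOX assay (Fe2+→Fe3+ with xylenol orange, 560 nm), calibrated against H2O2. Results given as percent inhibition against untreated plasma.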

Assay [7] deals with Radical scavenging activity. Kind of assay: Antioxidant activity assessed as DPPH free radical scavenging activity at 500 uM after 10 mins relative to control. Type of assay: functional. An outline of the steps:
as §1

The target of another assay is T1, Nitric oxide synthase 3 (Mus musculus, UniProt P70313).
T1 sequence (P70313 whole entry): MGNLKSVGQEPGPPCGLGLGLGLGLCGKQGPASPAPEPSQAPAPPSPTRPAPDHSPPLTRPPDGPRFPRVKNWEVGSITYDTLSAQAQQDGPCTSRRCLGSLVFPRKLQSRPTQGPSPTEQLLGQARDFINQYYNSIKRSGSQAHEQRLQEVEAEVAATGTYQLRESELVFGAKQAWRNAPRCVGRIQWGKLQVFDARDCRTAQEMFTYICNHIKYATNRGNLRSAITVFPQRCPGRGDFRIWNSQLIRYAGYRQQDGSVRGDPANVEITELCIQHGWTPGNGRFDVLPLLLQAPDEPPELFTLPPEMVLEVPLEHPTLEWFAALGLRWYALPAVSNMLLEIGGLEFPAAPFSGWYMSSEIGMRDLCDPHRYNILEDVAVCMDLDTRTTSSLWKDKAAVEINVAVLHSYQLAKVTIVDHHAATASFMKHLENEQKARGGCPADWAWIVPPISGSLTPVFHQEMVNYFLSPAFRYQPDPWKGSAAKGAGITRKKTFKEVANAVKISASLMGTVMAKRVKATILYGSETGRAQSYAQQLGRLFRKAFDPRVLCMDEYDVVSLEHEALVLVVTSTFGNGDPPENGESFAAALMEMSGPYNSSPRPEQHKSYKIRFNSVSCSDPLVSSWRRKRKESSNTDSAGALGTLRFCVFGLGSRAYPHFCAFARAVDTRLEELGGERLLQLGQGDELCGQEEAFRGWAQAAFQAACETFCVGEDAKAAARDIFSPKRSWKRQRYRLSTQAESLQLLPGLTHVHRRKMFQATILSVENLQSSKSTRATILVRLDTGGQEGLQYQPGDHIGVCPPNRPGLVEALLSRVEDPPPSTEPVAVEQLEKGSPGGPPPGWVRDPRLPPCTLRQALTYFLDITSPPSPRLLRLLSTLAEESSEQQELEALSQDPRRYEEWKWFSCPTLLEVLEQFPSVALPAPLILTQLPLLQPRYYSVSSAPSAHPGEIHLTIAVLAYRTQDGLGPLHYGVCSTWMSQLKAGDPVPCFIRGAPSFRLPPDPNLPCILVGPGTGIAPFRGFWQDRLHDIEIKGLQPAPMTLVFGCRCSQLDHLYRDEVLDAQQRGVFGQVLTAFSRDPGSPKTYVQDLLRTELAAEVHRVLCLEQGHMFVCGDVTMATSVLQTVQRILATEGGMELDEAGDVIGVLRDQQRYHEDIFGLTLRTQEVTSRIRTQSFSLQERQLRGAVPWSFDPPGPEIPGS
Kind of assay: Inhibition of C57BL/6 mouse eNOS assessed as conversion of oxyhemoglobin to methemoglobin by UV spectrophotometer analysis. An outline of the steps:
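eNOS from H5V mouse endothelial cells (passage 5, DMEM with 10% FCS, 37 °C, 5% CO2). Cells were sonicated in Tris-HCl pH 7.4 with EDTA, DTT and protease inhibitors, and the 20,000 g supernatant was used. Activity was followed as oxyhemoglobin→methemoglobin conversion in Hepes pH 7.4 with L-arginine, NADPH, FAD, BH4, Ca2+ and calmodulin. Compounds tested at 500, 100 and 50. Results reported as Ki or percent inhibition.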

A further assay concerns the target Nitric oxide synthase 1 (Rattus norvegicus, UniProt P29476). Kind of assay: Inhibition of rat recombinant nNOS expressed in baculovirus-infected Sf9 cells assessed as conversion of oxyhemoglobin to methemoglobin by UV spectrophotometer analysis.
The nature of assay [8]: Antioxidant activity assessed as NADH oxidation-induced superoxide radical scavenging activity at 25 uM after 20 mins relative to control. The class given is functional. An outline of the steps: as §2
Assay [9] has as its system Plasma. Kind of assay: Antioxidant activity in human plasma assessed as inhibition of Fe2+-induced lipid hydroperoxidation at 50 uM after 2 hrs by FOX assay relative to control. Type of assay: functional, cell-free. The method, boiled down:
as §3

Assay [10] has as its system Radical scavenging activity. Kind of assay: Antioxidant activity assessed as DPPH free radical scavenging activity after 10 mins. The class given is functional. The method, boiled down: as §1
Assay [11] has as its system Plasma. Kind of assay: Antioxidant activity in human plasma assessed as inhibition of Fe2+-induced lipid hydroperoxidation after 2 hrs by FOX assay. Type of assay: functional, cell-free.
Assay [12] relates to Radical scavenging activity. The assay is described as follows: Antioxidant activity assessed as DPPH free radical scavenging activity at 50 uM after 10 mins relative to control. The class given is functional. An outline of the steps:
as §1

Sequence of Nitric oxide synthase 1 (P29476 whole entry): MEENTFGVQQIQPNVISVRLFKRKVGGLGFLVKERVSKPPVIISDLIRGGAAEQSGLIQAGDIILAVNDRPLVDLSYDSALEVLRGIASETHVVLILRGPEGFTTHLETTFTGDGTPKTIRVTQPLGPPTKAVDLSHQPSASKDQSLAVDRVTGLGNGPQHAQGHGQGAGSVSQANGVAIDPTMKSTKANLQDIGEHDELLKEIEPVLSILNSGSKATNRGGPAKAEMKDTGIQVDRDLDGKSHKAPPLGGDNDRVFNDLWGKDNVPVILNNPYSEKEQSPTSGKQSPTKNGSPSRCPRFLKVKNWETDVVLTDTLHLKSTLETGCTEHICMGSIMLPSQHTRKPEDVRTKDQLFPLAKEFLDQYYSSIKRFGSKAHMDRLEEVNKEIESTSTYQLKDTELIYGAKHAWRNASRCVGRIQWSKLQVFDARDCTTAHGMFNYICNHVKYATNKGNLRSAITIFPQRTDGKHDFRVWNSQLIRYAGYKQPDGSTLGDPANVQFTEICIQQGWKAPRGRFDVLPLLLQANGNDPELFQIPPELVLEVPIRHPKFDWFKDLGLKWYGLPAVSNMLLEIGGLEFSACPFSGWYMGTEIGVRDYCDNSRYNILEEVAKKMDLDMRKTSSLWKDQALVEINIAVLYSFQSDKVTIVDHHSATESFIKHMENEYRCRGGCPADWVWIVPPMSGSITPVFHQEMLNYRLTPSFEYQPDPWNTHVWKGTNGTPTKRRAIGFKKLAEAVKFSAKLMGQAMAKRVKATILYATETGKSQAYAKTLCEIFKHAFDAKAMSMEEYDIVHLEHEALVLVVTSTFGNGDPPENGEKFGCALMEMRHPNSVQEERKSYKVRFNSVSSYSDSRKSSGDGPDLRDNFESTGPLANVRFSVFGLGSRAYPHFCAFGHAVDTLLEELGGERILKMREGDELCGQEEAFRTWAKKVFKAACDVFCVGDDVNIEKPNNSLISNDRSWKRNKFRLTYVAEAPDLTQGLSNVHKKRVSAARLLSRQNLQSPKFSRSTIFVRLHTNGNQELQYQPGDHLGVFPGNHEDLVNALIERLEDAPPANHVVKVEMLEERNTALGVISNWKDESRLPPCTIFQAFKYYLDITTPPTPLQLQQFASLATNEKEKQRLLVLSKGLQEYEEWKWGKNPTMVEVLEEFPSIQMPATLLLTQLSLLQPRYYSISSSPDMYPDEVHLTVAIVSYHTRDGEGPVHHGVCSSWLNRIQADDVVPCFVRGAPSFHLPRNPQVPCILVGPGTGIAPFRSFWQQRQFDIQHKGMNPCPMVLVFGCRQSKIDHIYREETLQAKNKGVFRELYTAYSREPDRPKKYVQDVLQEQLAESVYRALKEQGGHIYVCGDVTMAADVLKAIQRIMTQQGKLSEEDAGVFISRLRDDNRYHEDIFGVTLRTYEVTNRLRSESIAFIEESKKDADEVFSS

With `CCCc1nccn1CC(=O)c1ccc([N+](=O)[O-])cc1`, the inhibition in the assay with Plasma [1] is 30%; with Plasma [6] it was 44%; with Plasma [9], 31%. Moreover, the Activity was 35% in assay [2]; 62% in assay [3]; 34% in [4]; “Dose-dependent effect” in [5]; 56% in assay [7]; 22% in assay [8]. Further, the Activity entry in [10] is “Dose-dependent effect”; in assay [12], 25%. Further, the results for the half-maximal inhibitory concentration (IC50) (in assay [5]; in assay [10]; in the assay on Plasma [11]) were 38 µM, 262 µM and above 100 µM, respectively. The results for the Ki at Nitric oxide synthase 3 and at Nitric oxide synthase 1 were 45 µM and 40 µM, respectively.
In the case of `CC(C)c1nccn1CC(=O)c1ccccc1`, on Nitric oxide synthase 1, the Ki is 750 µM.
In the case of `Cc1nccn1CC(=O)c1ccc([N+](=O)[O-])cc1`, the values for the IC50 (in assay [5]; in assay [10]; in the assay on Plasma [11]) were 70 µM, 165 µM and 1.75 µM, respectively. For the same molecule, the inhibition constant (Ki) on Nitric oxide synthase 3 is above 2000 µM; on Nitric oxide synthase 1 it was 74 µM.
Regarding `O=C(Cn1cccn1)c1ccc([N+](=O)[O-])cc1`, the Ki at Nitric oxide synthase 3 came out at 60 µM; on Nitric oxide synthase 1 it was 40 µM.
As for `Cc1nccn1CC(=O)c1ccccc1`, the Ki on Nitric oxide synthase 1 was above 500 µM.
As for `CCc1nc(C)cn1CC(=O)c1ccc([N+](=O)[O-])cc1`, the Ki on Nitric oxide synthase 3 and at Nitric oxide synthase 1 was 75 µM each time.
`O=C(Cn1cncn1)c1ccc([N+](=O)[O-])cc1`: the figures for the Ki on Nitric oxide synthase 3 and on Nitric oxide synthase 1 were 40 µM and 47.5 µM, respectively.
As to `CC(C)c1nccn1CC(=O)c1ccc(Br)cc1`, on Nitric oxide synthase 1, the Ki came out at 450 µM.
Regarding `O=C(Cn1cnc2ccccc21)c1ccc([N+](=O)[O-])cc1`, the inhibition constant Ki at Nitric oxide synthase 3 was 2.75 µM; at Nitric oxide synthase 1, 46.6 µM.
Consider `Cc1cc(C)n(CC(=O)c2ccc([N+](=O)[O-])cc2)n1`, for which the inhibition constant Ki at Nitric oxide synthase 3 is 90 µM; on Nitric oxide synthase 1, 65 µM.
With `Cc1ccnn1CC(=O)c1ccc([N+](=O)[O-])cc1`, the inhibition constant Ki at Nitric oxide synthase 3 was found to be 30 µM; on Nitric oxide synthase 1, 63 µM.
Take `O=C(Cn1ccnc1)c1ccc(S(=O)(=O)C(F)(F)F)cc1`: the inhibitory constant (Ki) at Nitric oxide synthase 1 was 450 µM.
For the molecule `O=C(Cn1cc2cccc([N+](=O)[O-])c2n1)c1ccc([N+](=O)[O-])cc1`, the figures for the Ki on Nitric oxide synthase 3 and on Nitric oxide synthase 1 were 75 µM and 66.2 µM, respectively.
In the case of `O=C(Cn1cnc2ncccc21)c1ccc([N+](=O)[O-])cc1`, the inhibition constant (Ki) on Nitric oxide synthase 3 is 45 µM; on Nitric oxide synthase 1, 35.8 µM.
For the molecule `O=C(Cn1nc2ccccc2n1)c1ccc([N+](=O)[O-])cc1`, the inhibitory constant (Ki) on Nitric oxide synthase 3 came out at 30 µM; on Nitric oxide synthase 1, 22.5 µM.
In the case of `O=C(Cn1cnc(-c2ccccc2)c1-c1ccccc1)c1ccc([N+](=O)[O-])cc1`, the Ki was determined as 25 µM at Nitric oxide synthase 3 and 36.3 µM on Nitric oxide synthase 1.
Consider `O=C(Cn1cc2ccccc2n1)c1ccc([N+](=O)[O-])cc1`, for which the Ki at Nitric oxide synthase 3 came out at 60 µM; at Nitric oxide synthase 1, 32.5 µM.
The like results for `O=C(Cn1ccnc1-c1ccccc1)c1ccc([N+](=O)[O-])cc1` were, in that order, 37.5 µM and 40 µM.
As to `O=C(Cn1cnc2ccccc21)c1ccccc1`, the inhibition constant Ki on Nitric oxide synthase 1 came to 480 µM.
For the molecule `O=C(Cn1ccnc1)c1ccc([N+](=O)[O-])cc1`, the IC50 in assay [5] is 165 µM; in assay [10], 415 µM; in the assay on Plasma [11], 18 µM. Moreover, the Ki is above 5000 µM on Nitric oxide synthase 3 and 105 µM on Nitric oxide synthase 1.
Turning to `O=C(Cn1cccc1)c1ccc([N+](=O)[O-])cc1`, the Ki at Nitric oxide synthase 1 came to 230 µM.
Consider `O=C(Cn1cnc(-c2ccccc2)c1)c1ccc([N+](=O)[O-])cc1`, for which the Ki stood at 70 µM on Nitric oxide synthase 3 and 45 µM on Nitric oxide synthase 1.
Consider `O=C(Cn1nnc2ccccc21)c1ccc([N+](=O)[O-])cc1`, for which the inhibition in the assay with Plasma [1] came to 37%; in the assay with Plasma [6], 57%; in the assay with Plasma [9] it was 48%. For the same molecule, the Activity in assay [2] is 21%; in assay [3] it was 51%; in assay [4] it was 35%; in assay [5], “Dose-dependent effect”; in assay [7] it was 31%; in assay [8], 26%. Further, the results for the Activity entry in [10] and in [12] were “Dose-dependent effect” and 14%, respectively. Besides, the results for the IC50 (in [5]; in [10]; with Plasma [11]) were 85 µM, above 500 µM and 17 µM, respectively. Moreover, the results for the Ki on Nitric oxide synthase 3 and at Nitric oxide synthase 1 were 32.5 µM and 12.5 µM, respectively.
For the molecule `CC(C)c1nccn1CC(=O)c1ccc([N+](=O)[O-])cc1`, the half-maximal inhibitory concentration (IC50) in assay [5] was 185 µM; in [10], 230 µM; with Plasma [11], above 100 µM. For the same molecule, the inhibitory constant (Ki) is 500 µM on Nitric oxide synthase 3 and 22.5 µM at Nitric oxide synthase 1.
Regarding `O=C(Cn1cnc2cccnc21)c1ccc([N+](=O)[O-])cc1`, the values for the inhibition constant (Ki) on Nitric oxide synthase 3 and at Nitric oxide synthase 1 were 70.2 µM and 31.7 µM, respectively.
Turning to `Cc1cncn1CC(=O)c1ccc([N+](=O)[O-])cc1`, the Ki is 45 µM at Nitric oxide synthase 3 and 90 µM on Nitric oxide synthase 1.
On to `Cc1nccn1CC(=O)c1ccc(Br)cc1`, for which the Ki at Nitric oxide synthase 1 came to 620 µM.
For the molecule `O=C(Cn1cnc([N+](=O)[O-])c1)c1ccc([N+](=O)[O-])cc1`, the inhibitory constant (Ki) on Nitric oxide synthase 3 and on Nitric oxide synthase 1 was 120 µM in each case.
For `Cc1cc2ncn(CC(=O)c3ccc([N+](=O)[O-])cc3)c2cc1C`, the Activity in assay [2] is 19%; in assay [3], 45%; in [4], 37%; in [5], “Dose-dependent effect”; in [7], 45%; in assay [8], 0%. For the same molecule, the Activity result in [10] was “Dose-dependent effect”; in assay [12], 11%. The half-maximal inhibitory concentration (IC50) in [5] was above 100 µM; in assay [10], above 500 µM. Besides, the Ki on Nitric oxide synthase 3 came to 37.5 µM; on Nitric oxide synthase 1, 13.8 µM.

A word on the inhibition: it is the change of the read-out against control, counted positive when it falls. The term IC50 denotes the midpoint of a concentration-inhibition curve. Usually Ki stands for a dissociation constant, usually derived from enzyme kinetics or from competition with a known ligand.
